Legend:
[1] = molecular target: Neuronal acetylcholine receptor; alpha3/beta2 (Rattus norvegicus, UniProt P04757+P12390); test: Displacement of [3H] epibatidine from rat alpha3beta2 nAChR by beta scintillation counting; assay type: protein-complex assay
[2] = molecular target: T1, Neuronal acetylcholine receptor; alpha4/beta2 (Rattus norvegicus, UniProt P09483+P12390); test: Displacement of [3H] epibatidine from rat alpha4beta2 nAChR by beta scintillation counting; assay type: protein-complex assay
[3] = molecular target: T1, Neuronal acetylcholine receptor; alpha4/beta2; test: Displacement of [3H] epibatidine from rat alpha4beta2* nAChR in rat forebrain by beta scintillation counting
[4] = molecular target: T2, Neuronal acetylcholine receptor; alpha4/beta2 (Homo sapiens, UniProt P17787+P43681); test: Agonist activity at human alpha4beta2 nAChR expressed in SH-EP1 cells assessed as 86Rb+ ion efflux after 9.5 mins by flip-plate technique; assay type: functional, cell-based
Outline: (§1)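 SH-EP1 human epithelial cells stably transfected with separate human α4 and β2 subunit cDNAs express a mixed population of high-sensitivity (2:3 α4:β2) and low-sensitivity (3:2) α4β2-nAChRs. Cells were kept at low passage (1−26 from frozen stocks). Function was read as 86Rb+ ion flux.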

[5] = molecular target: T2, Neuronal acetylcholine receptor; alpha4/beta2; test: Antagonist activity at human alpha4beta2 nAChR expressed in SH-EP1 cells assessed as inhibition of carbamylcholine induced 86Rb+ ion efflux preincubated for 10 mins prior to carbamylcholine-induction measured after 5 mins by flip-plate technique; assay type: functional, cell-based; outline: as §1
[6] = molecular target: T2, Neuronal acetylcholine receptor; alpha4/beta2; test: Antagonist activity at human high sensitive and low sensitive alpha4beta2 nAChR expressed in SH-EP1 cells assessed as inhibition of carbamylcholine induced 86Rb+ ion efflux preincubated for 10 mins prior to carbamylcholine-induction measured after 5 mins by flip-plate technique relative to control; assay type: functional, cell-based; outline: as §1
[7] = molecular target: T3, Alpha-1B adrenergic receptor (Homo sapiens) (UniProt P35368); test: Displacement of [3H]Prazosin from alpha1B adrenergic receptor at 10 uM
T3 sequence (whole entry): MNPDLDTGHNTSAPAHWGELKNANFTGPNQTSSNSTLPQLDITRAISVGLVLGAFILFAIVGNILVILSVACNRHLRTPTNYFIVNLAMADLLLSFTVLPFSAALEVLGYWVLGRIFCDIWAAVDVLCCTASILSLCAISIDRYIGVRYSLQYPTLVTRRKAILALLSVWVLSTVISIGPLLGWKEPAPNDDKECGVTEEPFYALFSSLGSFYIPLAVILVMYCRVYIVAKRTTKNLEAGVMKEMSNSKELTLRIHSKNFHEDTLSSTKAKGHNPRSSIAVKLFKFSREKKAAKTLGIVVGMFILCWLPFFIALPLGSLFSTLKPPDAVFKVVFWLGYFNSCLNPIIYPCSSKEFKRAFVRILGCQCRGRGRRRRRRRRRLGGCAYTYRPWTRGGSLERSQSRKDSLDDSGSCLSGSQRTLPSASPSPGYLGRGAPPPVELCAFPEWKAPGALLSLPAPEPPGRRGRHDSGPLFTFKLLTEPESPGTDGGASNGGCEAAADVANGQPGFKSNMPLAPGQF

[8] = molecular target: T4, Alpha-2C adrenergic receptor (Homo sapiens) (UniProt P18825); test: Displacement of [3H]Clonidine from alpha2C adrenergic receptor at 10 uM
T4 sequence (whole entry): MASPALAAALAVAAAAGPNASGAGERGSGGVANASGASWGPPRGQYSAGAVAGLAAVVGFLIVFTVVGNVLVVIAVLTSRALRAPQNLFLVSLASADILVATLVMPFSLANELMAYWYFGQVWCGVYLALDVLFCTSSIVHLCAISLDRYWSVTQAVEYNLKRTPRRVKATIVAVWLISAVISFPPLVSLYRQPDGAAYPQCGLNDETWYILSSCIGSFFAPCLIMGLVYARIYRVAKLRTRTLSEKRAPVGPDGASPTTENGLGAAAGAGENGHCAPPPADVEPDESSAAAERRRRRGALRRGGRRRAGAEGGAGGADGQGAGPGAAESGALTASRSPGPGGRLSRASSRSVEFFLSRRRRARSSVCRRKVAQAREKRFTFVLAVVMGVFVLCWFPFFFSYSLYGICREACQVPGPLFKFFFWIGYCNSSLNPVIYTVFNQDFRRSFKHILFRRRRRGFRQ

[9] = molecular target: Beta-1 adrenergic receptor (Homo sapiens) (UniProt P08588); test: Displacement of [125I]Iodopindolol from beta1 adrenergic receptor at 10 uM
[10] = molecular target: T5, Muscarinic acetylcholine receptor M4 (Homo sapiens) (UniProt P08173); test: Displacement of [3H]QNB from M4 receptor at 10 uM
T5 sequence (whole entry): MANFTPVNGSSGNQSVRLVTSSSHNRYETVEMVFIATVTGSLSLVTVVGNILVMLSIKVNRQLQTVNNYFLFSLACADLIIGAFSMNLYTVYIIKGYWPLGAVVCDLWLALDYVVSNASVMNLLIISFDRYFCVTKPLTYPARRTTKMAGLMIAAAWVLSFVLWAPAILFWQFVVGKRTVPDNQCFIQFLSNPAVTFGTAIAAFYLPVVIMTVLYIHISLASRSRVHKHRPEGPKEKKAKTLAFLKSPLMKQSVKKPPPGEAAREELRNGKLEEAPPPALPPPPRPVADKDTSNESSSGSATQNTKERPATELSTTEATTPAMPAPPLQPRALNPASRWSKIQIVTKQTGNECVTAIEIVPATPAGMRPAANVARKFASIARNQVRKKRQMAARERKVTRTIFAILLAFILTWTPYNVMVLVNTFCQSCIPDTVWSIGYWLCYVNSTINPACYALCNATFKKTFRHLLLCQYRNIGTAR

[11] = molecular target: Delta-type opioid receptor (Homo sapiens) (UniProt P41143); test: Displacement of [3H]DADLE from delta opioid receptor at 10 uM
[12] = molecular target: Kappa-type opioid receptor (Homo sapiens) (UniProt P41145); test: Displacement of [3H]U69593 from kappa opioid receptor at 10 uM
[13] = molecular target: Mu-type opioid receptor (Homo sapiens) (UniProt P35372); test: Displacement of [3H]DAMGO from mu opioid receptor at 10 uM
[14] = molecular target: Sigma non-opioid intracellular receptor 1 (Homo sapiens) (UniProt Q99720); test: Displacement of [3H]Pentazocine from sigma1 receptor at 10 uM
[15] = Metabolic stability in human liver microsomes assessed as compound remaining at 1 uM after 1 hr; assay type: ADME, Microsome; settings: read-out: Stability
Outline: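 Compound at 1 μM incubated for 1 h with human or mouse liver microsomes; percent of parent remaining unchanged.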

Cytochrome P450 2C9 = Cytochrome P450 2C9 (Homo sapiens, UniProt P11712); test: Inhibition of CYP2C9 up to 10 uM; assay type: ADME
Outline: (§2)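 Percent inhibition of CYP isoforms (CYP1A, CYP2C9, CYP2C19, CYP2D6, CYP3A; CYP1A2 reported) with test compound at concentrations up to 10 μM.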

Cytochrome P450 2D6 = Cytochrome P450 2D6 (Homo sapiens, UniProt P10635); test: Inhibition of CYP2D6 up to 10 uM; assay type: ADME; outline: as §2
[16] = Displacement of [3H]Muscimol from GABA(A) at 10 uM

T2 sequence (P17787 whole entry): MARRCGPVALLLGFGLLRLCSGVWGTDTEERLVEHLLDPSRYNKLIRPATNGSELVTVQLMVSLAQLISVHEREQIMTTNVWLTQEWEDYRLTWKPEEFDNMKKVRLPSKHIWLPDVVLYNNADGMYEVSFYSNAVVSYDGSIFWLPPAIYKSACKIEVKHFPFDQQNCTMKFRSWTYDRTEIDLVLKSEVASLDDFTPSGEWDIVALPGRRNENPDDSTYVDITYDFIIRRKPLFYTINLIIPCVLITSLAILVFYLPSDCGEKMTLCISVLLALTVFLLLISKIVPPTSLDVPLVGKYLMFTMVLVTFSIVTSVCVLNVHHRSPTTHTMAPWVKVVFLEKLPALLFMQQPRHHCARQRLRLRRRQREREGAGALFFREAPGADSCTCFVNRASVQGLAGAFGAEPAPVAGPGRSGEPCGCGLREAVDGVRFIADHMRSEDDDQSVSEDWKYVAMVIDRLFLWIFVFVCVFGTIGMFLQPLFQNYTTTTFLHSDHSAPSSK
T2 sequence (P43681 whole entry): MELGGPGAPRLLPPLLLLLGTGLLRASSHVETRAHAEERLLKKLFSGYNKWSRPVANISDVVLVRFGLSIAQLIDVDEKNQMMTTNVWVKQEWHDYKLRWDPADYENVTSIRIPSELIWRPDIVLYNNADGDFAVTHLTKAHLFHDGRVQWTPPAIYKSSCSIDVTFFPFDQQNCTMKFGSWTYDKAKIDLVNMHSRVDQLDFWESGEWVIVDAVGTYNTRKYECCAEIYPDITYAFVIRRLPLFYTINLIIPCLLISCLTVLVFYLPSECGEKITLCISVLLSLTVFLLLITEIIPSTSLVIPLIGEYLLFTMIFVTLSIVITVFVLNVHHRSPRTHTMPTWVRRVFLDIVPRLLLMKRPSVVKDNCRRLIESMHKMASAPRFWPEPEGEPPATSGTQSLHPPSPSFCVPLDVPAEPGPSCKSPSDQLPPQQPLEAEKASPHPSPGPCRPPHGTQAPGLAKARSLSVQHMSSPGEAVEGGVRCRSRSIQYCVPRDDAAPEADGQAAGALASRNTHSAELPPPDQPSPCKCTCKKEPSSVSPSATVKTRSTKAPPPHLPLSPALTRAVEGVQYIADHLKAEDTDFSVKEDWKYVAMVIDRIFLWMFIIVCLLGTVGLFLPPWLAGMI
Chain of Beta-1 adrenergic receptor (Homo sapiens) (P08588 whole entry, looked up): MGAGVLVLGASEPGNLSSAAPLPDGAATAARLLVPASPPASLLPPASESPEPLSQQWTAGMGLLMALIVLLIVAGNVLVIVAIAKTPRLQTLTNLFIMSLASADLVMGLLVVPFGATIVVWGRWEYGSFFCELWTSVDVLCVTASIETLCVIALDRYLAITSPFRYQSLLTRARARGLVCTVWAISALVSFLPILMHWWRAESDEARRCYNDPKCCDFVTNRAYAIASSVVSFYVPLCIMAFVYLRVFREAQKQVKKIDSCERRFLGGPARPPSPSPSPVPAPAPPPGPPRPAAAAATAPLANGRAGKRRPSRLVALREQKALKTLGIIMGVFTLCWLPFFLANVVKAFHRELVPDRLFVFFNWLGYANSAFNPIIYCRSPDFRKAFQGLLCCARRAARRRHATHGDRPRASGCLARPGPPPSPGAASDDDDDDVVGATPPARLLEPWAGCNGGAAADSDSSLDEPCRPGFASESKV
Chain of Kappa-type opioid receptor (Homo sapiens) (P41145 whole entry): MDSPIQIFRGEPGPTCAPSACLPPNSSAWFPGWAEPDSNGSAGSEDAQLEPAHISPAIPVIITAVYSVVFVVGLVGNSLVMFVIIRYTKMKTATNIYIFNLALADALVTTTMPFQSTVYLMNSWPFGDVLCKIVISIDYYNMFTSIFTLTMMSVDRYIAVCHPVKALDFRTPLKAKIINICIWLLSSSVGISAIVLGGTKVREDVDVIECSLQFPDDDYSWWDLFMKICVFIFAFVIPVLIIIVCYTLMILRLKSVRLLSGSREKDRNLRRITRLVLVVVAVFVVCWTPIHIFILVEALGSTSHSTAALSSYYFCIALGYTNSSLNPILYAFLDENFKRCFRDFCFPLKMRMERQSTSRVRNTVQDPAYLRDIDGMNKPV
Chain of Neuronal acetylcholine receptor; alpha3/beta2 (P04757 whole entry): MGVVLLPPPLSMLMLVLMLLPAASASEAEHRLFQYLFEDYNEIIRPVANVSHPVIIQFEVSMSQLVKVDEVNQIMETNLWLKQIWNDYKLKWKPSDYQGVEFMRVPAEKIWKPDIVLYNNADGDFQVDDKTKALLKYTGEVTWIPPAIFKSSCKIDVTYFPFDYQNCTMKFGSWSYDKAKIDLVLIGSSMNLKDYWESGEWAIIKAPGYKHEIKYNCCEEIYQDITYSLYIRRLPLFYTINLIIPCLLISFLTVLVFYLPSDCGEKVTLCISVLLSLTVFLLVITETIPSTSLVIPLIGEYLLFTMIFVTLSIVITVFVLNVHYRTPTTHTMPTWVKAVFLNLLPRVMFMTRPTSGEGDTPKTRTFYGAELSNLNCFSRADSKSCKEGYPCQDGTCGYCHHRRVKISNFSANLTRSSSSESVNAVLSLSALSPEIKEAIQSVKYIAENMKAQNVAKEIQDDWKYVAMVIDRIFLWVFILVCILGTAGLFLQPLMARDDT
Chain of Neuronal acetylcholine receptor; alpha3/beta2 (P12390 whole entry): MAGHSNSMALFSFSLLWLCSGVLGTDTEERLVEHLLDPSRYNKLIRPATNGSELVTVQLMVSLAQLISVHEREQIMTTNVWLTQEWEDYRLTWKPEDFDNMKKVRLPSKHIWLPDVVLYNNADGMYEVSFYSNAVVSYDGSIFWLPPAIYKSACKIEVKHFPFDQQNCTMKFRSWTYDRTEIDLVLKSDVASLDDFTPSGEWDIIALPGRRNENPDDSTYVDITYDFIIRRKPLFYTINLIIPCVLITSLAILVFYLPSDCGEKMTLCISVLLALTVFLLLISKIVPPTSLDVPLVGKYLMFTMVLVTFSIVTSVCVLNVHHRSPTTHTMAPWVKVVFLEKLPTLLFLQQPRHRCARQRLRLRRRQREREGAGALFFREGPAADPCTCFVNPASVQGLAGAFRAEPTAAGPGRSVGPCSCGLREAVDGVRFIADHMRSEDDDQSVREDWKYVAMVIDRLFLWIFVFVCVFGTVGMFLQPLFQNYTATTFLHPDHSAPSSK
Chain of Delta-type opioid receptor (Homo sapiens) (P41143 whole entry): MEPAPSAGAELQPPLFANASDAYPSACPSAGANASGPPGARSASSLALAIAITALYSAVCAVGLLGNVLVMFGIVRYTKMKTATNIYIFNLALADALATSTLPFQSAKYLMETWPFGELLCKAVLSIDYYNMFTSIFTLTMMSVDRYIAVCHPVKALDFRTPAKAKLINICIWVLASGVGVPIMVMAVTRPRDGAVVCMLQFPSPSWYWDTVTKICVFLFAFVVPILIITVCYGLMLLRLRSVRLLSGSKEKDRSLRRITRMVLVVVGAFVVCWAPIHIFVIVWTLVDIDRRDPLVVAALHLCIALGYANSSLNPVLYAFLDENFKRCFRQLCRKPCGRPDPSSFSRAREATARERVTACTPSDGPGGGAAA
Chain of Sigma non-opioid intracellular receptor 1 (Homo sapiens) (Q99720 whole entry): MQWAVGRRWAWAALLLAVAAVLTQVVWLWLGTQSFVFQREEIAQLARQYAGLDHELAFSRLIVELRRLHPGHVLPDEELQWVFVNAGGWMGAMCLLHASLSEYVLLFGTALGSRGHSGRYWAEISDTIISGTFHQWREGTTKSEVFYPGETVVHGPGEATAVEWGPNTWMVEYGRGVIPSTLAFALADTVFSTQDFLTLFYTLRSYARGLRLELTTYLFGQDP
Chain of Mu-type opioid receptor (Homo sapiens) (P35372 whole entry): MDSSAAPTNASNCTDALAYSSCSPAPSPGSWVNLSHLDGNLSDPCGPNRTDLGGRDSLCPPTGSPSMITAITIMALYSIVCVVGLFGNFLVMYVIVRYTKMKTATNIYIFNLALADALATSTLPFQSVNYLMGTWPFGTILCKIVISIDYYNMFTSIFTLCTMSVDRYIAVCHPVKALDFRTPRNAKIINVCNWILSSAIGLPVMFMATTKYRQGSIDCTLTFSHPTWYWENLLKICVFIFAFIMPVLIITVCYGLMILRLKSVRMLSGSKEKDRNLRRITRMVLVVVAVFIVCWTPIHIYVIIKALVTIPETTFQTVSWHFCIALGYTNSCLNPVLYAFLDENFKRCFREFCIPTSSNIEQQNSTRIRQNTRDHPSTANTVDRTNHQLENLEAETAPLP
Chain of Cytochrome P450 2D6 (P10635 whole entry): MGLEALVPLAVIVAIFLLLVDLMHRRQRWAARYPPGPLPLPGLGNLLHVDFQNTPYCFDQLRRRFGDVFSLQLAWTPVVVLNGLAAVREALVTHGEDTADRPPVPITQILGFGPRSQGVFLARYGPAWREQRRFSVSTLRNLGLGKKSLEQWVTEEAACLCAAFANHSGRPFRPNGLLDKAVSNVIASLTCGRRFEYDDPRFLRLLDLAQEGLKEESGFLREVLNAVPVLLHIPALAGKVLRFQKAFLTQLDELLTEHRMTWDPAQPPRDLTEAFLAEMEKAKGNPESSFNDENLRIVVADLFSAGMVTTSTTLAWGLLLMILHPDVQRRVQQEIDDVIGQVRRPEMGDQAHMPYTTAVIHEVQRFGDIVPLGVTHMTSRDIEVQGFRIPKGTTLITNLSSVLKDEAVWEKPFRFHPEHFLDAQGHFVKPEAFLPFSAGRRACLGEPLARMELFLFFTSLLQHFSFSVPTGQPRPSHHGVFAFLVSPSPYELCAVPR
Chain of Cytochrome P450 2C9 (P11712 whole entry, canonical isoform): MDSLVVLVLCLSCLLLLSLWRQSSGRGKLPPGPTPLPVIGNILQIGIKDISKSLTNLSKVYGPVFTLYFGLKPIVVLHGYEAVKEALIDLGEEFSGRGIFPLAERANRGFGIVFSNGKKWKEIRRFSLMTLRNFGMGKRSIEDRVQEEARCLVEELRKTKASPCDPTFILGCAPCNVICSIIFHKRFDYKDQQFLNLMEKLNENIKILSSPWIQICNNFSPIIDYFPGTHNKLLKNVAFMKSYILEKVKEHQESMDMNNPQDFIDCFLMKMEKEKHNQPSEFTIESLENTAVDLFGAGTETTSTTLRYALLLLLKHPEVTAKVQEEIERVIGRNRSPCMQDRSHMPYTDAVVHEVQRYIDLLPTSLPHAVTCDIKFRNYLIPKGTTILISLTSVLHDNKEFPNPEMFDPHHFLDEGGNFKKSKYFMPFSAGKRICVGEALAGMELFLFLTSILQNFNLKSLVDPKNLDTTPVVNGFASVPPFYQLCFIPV

SMILES	Ki [1]	Ki [2]	Ki [3]	EC50 [4]	IC50 [5]	Efficacy [6]	inhibition [7]	inhibition [8]	inhibition [9]	inhibition [10]	inhibition [11]	inhibition [12]	inhibition [13]	inhibition [14]	remaining at 1 h, 1 µM [15]	inhibition (INH) (Cytochrome P450 2C9)	inhibition (INH) (Cytochrome P450 2D6)	inhibition [16]
CNC(=O)OCC[C@H]1C[C@@H]1c1cncc(OC[C@@H]2CCN2)c1	9.8 nM	0.6 nM	1.7 nM	15.7 nM	18.2 nM	85%	14.1%	42%	18.2%	29.2%	-4.4%	19.1%	37.3%	3.9%	98%	<= 25%	<= 25%	-1.1%
COCC[C@H]1C[C@@H]1c1cncc(OC[C@@H]2CCN2)c1	2.4 nM	0.1 nM	0.3 nM	17.5 nM	5.6 nM	71%	8.6%	30.6%	48.3%	0.7%	-4.2%	7.2%	-5.6%	58.7%	84%	<= 25%	<= 25%	2%
OCC[C@H]1C[C@@H]1c1cncc(OC[C@@H]2CCN2)c1	3 nM	0.1 nM	0.5 nM	10.2 nM	9.4 nM	63%	-4.5%	17.6%	45.8%	-3.7%	0.8%	3.7%	0.4%	0.5%	80%	<= 25%	<= 25%	-2.5%

Source: ChEMBL document CHEMBL2021777 (J Med Chem, 2012)
